# Measurements: the RNAGym collection of RNA variant scans (doi:10.1038/s41586-018-0170-7)
# B1: tRNA (parent)
# chain: GUUCCGUUGGCGUAAUGGUAACGCGUCUCCCUCCUAAGGAGAAGACUGCGGGUUCGAGUCCCGUACGGAACG
# Variants of: B1
# Test: yeast fitness, log relative to wild type (ln ratio); higher = fitter; tRNA-Arg(CCU), competitive growth, 37 C, 1 M NaCl
# Procedure, shortened: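 Fitness is the natural log of a genotype's generation count divided by that of the wild type. A combinatorial library of tRNA-Arg(CCU) variants sat on a HIS3 centromeric plasmid in BY4742 lacking the chromosomal gene, from two independent transformations. Pools grew 4 generations in SC-HIS at 30 °C, then ~6.5 generations (~26.5 h) in SC-HIS 1M NaCl at 37 °C, with three outputs per input. Generations came from OD-scaled log2 output/input frequency, inverse-variance weighted across replicates, with variants counted by 125 bp paired-end Illumina sequencing.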
row,Variant,yeast fitness (ln)
1,GGUCCGUUGGCGUAAUGGUAACGCGUCUCCCUCCUAAGGAGAAGACUGCGGGUUCGAGUCCCGUAUGGGAUG,-0.213
2,GCUCCGUUGGCGUAAUGGUAACGCGUUUCCCUCCUAAGGAGACGAUUGCGGGUUCGAGUCCCGUACGGGUUG,-0.307
3,GGUCCAUUGGCGUAAUGGUAACGCGUCUCCCUCCUAAGGAGACGACUGCGGGUUCGAGUCCCGUACGGAUUG,-0.169
4,GUUCCGUUGGCGUAAUGGUAACGCGUUUCCCUCCUAAGGAGAAGAUUGCGGGUUCGAGUCCCGUACGGGACG,-0.0243
5,GGUCCGUUGGCGUAAUGGUAACGCGUCUCCCUCCUAAGGAGACGAUUGCGGGUUCGAGUCCCGUAAGGAUCG,-0.0637
6,AGUCCAUUGGCGUAAUGGUAACGCGUUUCCCUCCUAAGGAGAAGAUUGCGGGUUCGAGUCCCGUAUGGAGUG,-0.243
7,GGUCCAUUGGCGUAAUGGUAACGCGUUUCCCUCCUAAGGAGAAGACUGCGGGUUCGAGUCCCGUAAGGGUCG,-0.287
8,ACUCCGUUGGCGUAAUGGUAACGCGUUUCCCUCCUAAGGAGAAGAUUGCGGGUUCGAGUCCCGUAUGGGGUG,-0.174
9,GUUCCUUUGGCGUAAUGGUAACGCGUCUCCCUCCUAAGGAGACGAUUGCGGGUUCGAGUCCCGUAAGGGUUG,-0.314
10,GCUCCGUUGGCGUAAUGGUAACGCGUCUCCCUCCUAAGGAGACGACUGCGGGUUCGAGUCCCGUAUGGGUCG,-0.263
11,ACUCCGUUGGCGUAAUGGUAACGCGUCUCCCUCCUAAGGAGAAGAUUGCGGGUUCGAGUCCCGUAAGGGGUG,-0.273
12,AGUCCGUUGGCGUAAUGGUAACGCGUCUCCCUCCUAAGGAGAAGACUGCGGGUUCGAGUCCCGUACGGGGUG,-0.438
13,GGUCCAUUGGCGUAAUGGUAACGCGUUUCCCUCCUAAGGAGAAGACUGCGGGUUCGAGUCCCGUACGGAUCG,-0.283
14,GUUCCUUUGGCGUAAUGGUAACGCGUUUCCCUCCUAAGGAGACGAUUGCGGGUUCGAGUCCCGUAUGGGGUG,-0.444
15,ACUCCGUUGGCGUAAUGGUAACGCGUCUCCCUCCUAAGGAGACGACUGCGGGUUCGAGUCCCGUAUGGGUUG,-0.279
16,GUUCCUUUGGCGUAAUGGUAACGCGUCUCCCUCCUAAGGAGACGACUGCGGGUUCGAGUCCCGUACGGAGUG,-0.249
17,GUUCCAUUGGCGUAAUGGUAACGCGUCUCCCUCCUAAGGAGAAGACUGCGGGUUCGAGUCCCGUAAGGAUCG,-0.158
18,AGUCCGUUGGCGUAAUGGUAACGCGUUUCCCUCCUAAGGAGACGAUUGCGGGUUCGAGUCCCGUACGGGUCG,-0.161
19,GUUCCUUUGGCGUAAUGGUAACGCGUCUCCCUCCUAAGGAGAAGACUGCGGGUUCGAGUCCCGUAUGGGUCG,-0.261

row,Variant,yeast fitness (ln)
1,ACUCCAUUGGCGUAAUGGUAACGCGUCUCCCUCCUAAGGAGACGAUUGCGGGUUCGAGUCCCGUAUGGAUUG,-0.402
2,GGUCCUUUGGCGUAAUGGUAACGCGUCUCCCUCCUAAGGAGAAGAUUGCGGGUUCGAGUCCCGUACGGAUUG,-0.461
3,GGUCCGUUGGCGUAAUGGUAACGCGUCUCCCUCCUAAGGAGAAGACUGCGGGUUCGAGUCCCGUAUGGAUUG,-0.543
4,ACUCCUUUGGCGUAAUGGUAACGCGUCUCCCUCCUAAGGAGAAGACUGCGGGUUCGAGUCCCGUACGGGUUG,-0.277
5,AGUCCGUUGGCGUAAUGGUAACGCGUCUCCCUCCUAAGGAGACGAUUGCGGGUUCGAGUCCCGUAAGGAGCG,-0.26
6,AUUCCUUUGGCGUAAUGGUAACGCGUCUCCCUCCUAAGGAGAAGACUGCGGGUUCGAGUCCCGUACGGGGUG,-0.247
7,AUUCCUUUGGCGUAAUGGUAACGCGUUUCCCUCCUAAGGAGACGACUGCGGGUUCGAGUCCCGUAAGGGGUG,-0.417
8,ACUCCGUUGGCGUAAUGGUAACGCGUCUCCCUCCUAAGGAGACGACUGCGGGUUCGAGUCCCGUACGGAGCG,-0.0553
9,AUUCCUUUGGCGUAAUGGUAACGCGUCUCCCUCCUAAGGAGACGACUGCGGGUUCGAGUCCCGUAUGGGUUG,-0.433
10,GUUCCGUUGGCGUAAUGGUAACGCGUUUCCCUCCUAAGGAGAAGACUGCGGGUUCGAGUCCCGUAUGGGUUG,-0.369
11,GGUCCGUUGGCGUAAUGGUAACGCGUUUCCCUCCUAAGGAGACGACUGCGGGUUCGAGUCCCGUAAGGAAUG,-0.238
12,GUUCCUUUGGCGUAAUGGUAACGCGUUUCCCUCCUAAGGAGACGACUGCGGGUUCGAGUCCCGUACGGGGCG,-0.401
13,GUUCCUUUGGCGUAAUGGUAACGCGUUUCCCUCCUAAGGAGACGAUUGCGGGUUCGAGUCCCGUACGGAACG,-0.155
14,GGUCCAUUGGCGUAAUGGUAACGCGUCUCCCUCCUAAGGAGACGAUUGCGGGUUCGAGUCCCGUACGGGGCG,-0.169
15,AUUCCGUUGGCGUAAUGGUAACGCGUCUCCCUCCUAAGGAGAAGAUUGCGGGUUCGAGUCCCGUAUGGAAUG,-0.0203
16,GGUCCAUUGGCGUAAUGGUAACGCGUCUCCCUCCUAAGGAGAAGAUUGCGGGUUCGAGUCCCGUAAGGAAUG,-0.134
17,GCUCCAUUGGCGUAAUGGUAACGCGUUUCCCUCCUAAGGAGAAGAUUGCGGGUUCGAGUCCCGUACGGAAUG,-0.119
18,GUUCCAUUGGCGUAAUGGUAACGCGUUUCCCUCCUAAGGAGACGAUUGCGGGUUCGAGUCCCGUAUGGAUCG,-0.183
19,GUUCCAUUGGCGUAAUGGUAACGCGUCUCCCUCCUAAGGAGACGAUUGCGGGUUCGAGUCCCGUACGGGGCG,-0.216
